{"data": "Measured values pooled from the literature", "MMP8": "Neutrophil collagenase (MMP8, Homo sapiens, UniProt P22894)", "PDE2A": "cGMP-dependent 3',5'-cyclic phosphodiesterase (PDE2A, Homo sapiens, UniProt O00408)", "note": "Compare with care: the assays were run in different laboratories."}
{"Structure (SMILES)": "CCN(CC)CCCC[C@H](NC(=O)[C@H](CC(C)C)NC(=O)[C@H](C)NC(=O)[C@H](Cc1ccccc1)NC(=O)c1ccc(C(C)(C)C)cc1)C(=O)N[C@@H](CO)C(=O)OC", "target": "Cholecystokinin receptor type A (CCKAR, Homo sapiens, UniProt P32238)", "assay": "ligand displacement, radioligand", "conditions": "10 µM", "inhibition [%]": 33}
{"Structure (SMILES)": "N=C(N)c1ccc2cc(OC(=O)c3ccc(N=C(N)N)cc3)ccc2c1", "target": "MMP8", "assay": "enzyme activity, inhibitor", "conditions": "10 µM", "inhibition [%]": 0}
{"Structure (SMILES)": "NC(CO)C(=O)N/N=C/c1ccc(O)c(O)c1 (stereo not shown)", "target": "Genome polyprotein, protease (Coxsackievirus B3, UniProt P03313)", "assay": "enzyme activity, inhibitor, FRET", "conditions": "50 µM", "inhibition [%]": 55.9}
{"Structure (SMILES)": "COc1ccc(S(=O)(=O)N(CC(=O)NO)CC(C)C)cc1", "target": "MMP8", "assay": "enzyme activity, inhibitor", "conditions": "1 µM", "inhibition [%]": 91}
{"Structure (SMILES)": "CC(C)=CCC[C@]1(C)C=Cc2c(O)c3c(c(CC=C(C)C)c2O1)O[C@]12C(=C[C@@H]4C[C@H]1C(C)(C)O[C@@]2(C/C=C(/C)C(=O)O)C4=O)C3=O", "target": "N-lysine methyltransferase KMT5A (KMT5A, Homo sapiens, UniProt Q9NQR1)", "assay": "cell-free assay", "conditions": "10 µM", "inhibition [%]": 18}
{"Structure (SMILES)": "c1ccc(C(NCCNC(c2ccccc2)c2ccccc2)c2ccccc2)cc1", "target": "Carbonic anhydrase 2 (CA2, Homo sapiens, UniProt P00918)", "assay": "enzyme activity, inhibitor", "conditions": "10 µM", "inhibition [%]": -7}
{"Structure (SMILES)": "Clc1ccc2c(C3CCN(CCc4c[nH]c5ccccc45)CC3)c[nH]c2c1", "target": "Androgen receptor (AR, Homo sapiens, UniProt P10275)", "assay": "ligand displacement, radioligand", "conditions": "10 µM", "inhibition [%]": 25}
{"Structure (SMILES)": "Cn1cc(-c2cc(F)cc(N3CCn4c(cc5c4CCCC5)C3=O)c2CO)cc(Nc2ccc(N3CCN(C4COC4)CC3)cn2)c1=O", "target": "Serine/threonine-protein kinase WNK2 (WNK2, Homo sapiens, UniProt Q9Y3S1)", "assay": "enzyme activity, inhibitor", "conditions": "0.1 µM", "inhibition [%]": -12}
{"Structure (SMILES)": "CN(CCN1CCC(OC(=O)Nc2ccccc2-c2ccccc2)CC1)C(=O)c1ccc(CN2CCC(C(N)=O)CC2)cc1", "target": "PDE2A", "assay": "enzyme activity, inhibitor", "conditions": "1 µM", "inhibition [%]": 1}
{"Structure (SMILES)": "Cn1cc(-c2cccc(N3CCc4c(sc5c4CC(C)(C)C5)C3=O)c2CO)cc(Nc2ccncn2)c1=O", "target": "G protein-coupled receptor kinase 3 (GRK3, Homo sapiens, UniProt P35626)", "assay": "enzyme activity, inhibitor", "conditions": "1 µM", "inhibition [%]": 16}
{"Structure (SMILES)": "C#Cc1n[nH]c2c(-c3cn([C@@H](C)c4ccccn4)c(=O)[nH]c3=O)cc(F)cc12", "target": "cAMP-dependent protein kinase catalytic subunit alpha (PRKACA, Homo sapiens, UniProt P17612)", "assay": "enzyme activity, inhibitor", "conditions": "0.1 µM", "inhibition [%]": 5.1}
{"Structure (SMILES)": "O=C(Nc1cccnn1)N1CCN([C@@H]2CCOc3cc(C(F)(F)F)ccc32)CC1", "target": "5-hydroxytryptamine receptor 1D (Htr1d, Rattus norvegicus, UniProt P28565)", "assay": "cell-free assay", "conditions": "20 µM", "inhibition [%]": 4}
{"Structure (SMILES)": "Cc1ncc(C)n2nc(/C=C/c3nc(N4CCCC4)cc(N4CCOCC4)n3)nc12", "target": "PDE2A", "assay": "enzyme activity, inhibitor", "conditions": "10 µM", "inhibition [%]": 38}
